Calls of active or inactive are those of the source. The rule behind the calls is not given here.
Assays:
[1] = Metabolic stability in CD1 mouse liver microsomes assessed as intrinsic clearance by UPLC-MS/MS analysis; assay type: ADME
In short: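 Compound at 0.5 μM incubated with female CD1 mouse liver microsomes (0.5 mg mL-1, 50 mM potassium phosphate pH 7.4). Reaction started with excess NADPH. Aliquots taken at 0, 3, 6, 9, 15, 30 min and quenched in acetonitrile with internal standard, then analysed by UPLC-MS/MS.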

[2] = Selectivity index, ratio of EC50 for human MRC-5 cells to EC50 for bloodstream-form Trypanosoma brucei; assay type: toxicity; details: read-out: Selectivity Index
[3] = Antiproliferative activity against human MRC5 cells in presence of 5% Co2 incubated for 69 hrs followed by resazurin addition further incubated for 4 hrs; assay type: toxicity, cell-based
[4] = Kinetic aqueous solubility of the compound in DMSO by laser nephelometry; assay type: physicochemical; details: read-out: Kinetic_solubility
Trypanosoma brucei [5] = experiment: Antiparasitic activity against bloodstream-stage Trypanosoma brucei measured after 73 hrs by resazurin assay; assay type: functional, organism-based
[6] = Selectivity ratio of IC50 for inhibition of Trypanosoma brucei GSK3 to EC50 for antiparasitic activity against bloodstream-stage Trypanosoma brucei; assay type: toxicity
Trypanosoma brucei [7] = experiment: Antiparasitic activity against bloodstream-form Trypanosoma brucei in presence of 5% Co2 incubated for 69 hrs followed by resazurin addition further incubated for 4 hrs; assay type: functional, organism-based
[8] = Metabolic stability in human liver microsomes assessed as intrinsic clearance by UPLC-MS/MS analysis; assay type: ADME
[9] = AUC in Sprague-Dawley rat at 10 mg/kg, po by UPLC-MS/MS analysis; assay type: ADME, organism-based; parameters: dose 10 mg/kg, route po; details: in vivo
In short: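 Oral gavage at 10 mg kg-1 free base in 10% DMSO/40% PEG400/50% water, 5 mL kg-1, to female NMRI mice (n = 3) or Sprague-Dawley rats. Blood drawn at 5, 15, 30 min and 1, 2, 4, 6, 8 h, mixed with two volumes of water, measured by UPLC-MS/MS. Parameters taken from the mean blood concentration–time curve.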

[10] = Free Cmax in NMRI mouse at 100 mg/kg, ip by UPLC-MS/MS analysis; assay type: ADME, organism-based; details: in vivo
[11] = Tmax in NMRI mouse at 50 mg/kg, ip by UPLC-MS/MS analysis; assay type: ADME, organism-based; details: in vivo
[12] = Free Cmax in Sprague-Dawley rat at 10 mg/kg, po by UPLC-MS/MS analysis; assay type: ADME, organism-based; details: in vivo
[13] = tested on: Trypanosoma brucei brucei; experiment: Antiparasitic activity against Trypanosoma brucei brucei S427 injected in Sprague-Dawley rat assessed as cure by measuring reduction in parasitemia at 100 mg/kg, po twice daily for 4 days by stage I efficacy study; assay type: functional, organism-based; details: time 4.0 day
[14] = Cmax in NMRI mouse at 100 mg/kg, ip by UPLC-MS/MS analysis; assay type: ADME, organism-based; parameters: dose 100 mg/kg, route ip; details: in vivo
[15] = Free Cmax in NMRI mouse at 50 mg/kg, ip by UPLC-MS/MS analysis; assay type: ADME, organism-based; details: in vivo
[16] = AUC in NMRI mouse at 50 mg/kg, ip by UPLC-MS/MS analysis; assay type: ADME, organism-based; parameters: dose 50 mg/kg, route ip; details: in vivo
[17] = Cmax in NMRI mouse at 50 mg/kg, ip by UPLC-MS/MS analysis; assay type: ADME, organism-based; parameters: dose 50 mg/kg, route ip; details: in vivo
[18] = tested on: Trypanosoma brucei brucei; experiment: Antiparasitic activity against Trypanosoma brucei brucei S427 injected in NMRI mouse assessed as cure by measuring reduction in parasitemia at 100 mg/kg, for 4 days by stage I efficacy study; details: time 4.0 day

Structure (SMILES)	CLH [1]	EC50 at 69 h [3]	other results
Nc1nc(Nc2ccc(F)c(F)c2)sc1C(=O)CN1CCCC1	2.1 mL/min/g		
O=C(c1cnc(NC2CCCCC2)s1)C1CCCCC1	15 mL/min/g		
Nc1nc(Nc2ccc(F)c(F)c2)sc1C(=O)CN1CCOCC1	4.7 mL/min/g	50 µM	selectivity ratio [2]: 2000
Nc1nc(NC2CCCC(O)C2)sc1C(=O)c1c(F)cccc1F (stereo unspecified)	1.8 mL/min/g		
Nc1nc(NC2CCCCC2)sc1C(=O)c1ccc(F)cc1F	6.5 mL/min/g		
CC(OCC(=O)c1sc(Nc2ccc(C(F)(F)F)cc2)nc1N)C(F)(F)F (stereo unspecified)	2.3 mL/min/g		solubility kinetic [4]: > 100 µg/mL
Nc1nc(Nc2ccc(F)c(F)c2)sc1C(=O)COC1CCC1	9 mL/min/g	50 µM	
CC(OCC(=O)c1sc(Nc2ccc(C(F)(F)F)nc2)nc1N)C(F)(F)F (stereo unspecified)		50 µM	
CC(C)C(=O)c1sc(NC2CCCCC2)nc1N	0.5 mL/min/g		
COC(C)(C)CC(=O)c1sc(Nc2ccc(F)c(F)c2)nc1N	6.1 mL/min/g	50 µM	
Nc1nc(NC2CCCCC2)sc1C(=O)c1ccc(C(F)(F)F)cc1	1.4 mL/min/g		
Nc1nc(NC2CCCCC2)sc1C(=O)C1CCCCC1	8.9 mL/min/g		
CC(OCC(=O)c1sc(Nc2ccc(F)c(F)c2)nc1N)C(F)(F)F (stereo unspecified)	7.4 mL/min/g	50 µM	
Nc1nc(NC2CCCCC2)sc1C(=O)c1ccc(F)cc1	4.9 mL/min/g		
CC(C)(C)C(=O)c1sc(NC2CCCCC2)nc1N	2.5 mL/min/g		EC50 (Trypanosoma brucei [5]): 260 nM; Ratio IC50/EC50 [6]: 70
Nc1nc(NC2CCCCC2)sc1C(=O)c1c(Cl)cccc1Cl	4.1 mL/min/g		
CC(C)OCCC(=O)c1sc(Nc2ccc(F)c(F)c2)nc1N		50 µM	
CC(OCC(=O)c1sc(Nc2cccc(OC(F)F)c2)nc1N)C(F)(F)F (stereo unspecified)		50 µM	solubility kinetic [4]: > 100 µg/mL; EC50 (Trypanosoma brucei [7]): 20 nM; selectivity ratio [2]: 2500
Nc1nc(Nc2ccc(F)c(F)c2)sc1C(=O)CN1CCCC(F)(F)C1	33 mL/min/g		
COC(C)(C)C(=O)c1sc(NC2CCCCC2)nc1N	3.8 mL/min/g		
CC(C)(C)CC(=O)c1sc(Nc2ccc(F)c(F)c2)nc1N	4.6 mL/min/g		
Nc1nc(Nc2ccc(F)c(F)c2)sc1C(=O)CN1C[C@H]2CC[C@@H](C1)O2	8.8 mL/min/g	50 µM	
Nc1nc(NC2CCCCC2)sc1C(=O)C1CCC1	21 mL/min/g		selectivity ratio [2]: 5
CC(C)(C)OCC(=O)c1sc(Nc2ccc(F)c(F)c2)nc1N		50 µM	
CC(OCC(=O)c1sc(Nc2ccc(Cl)cc2)nc1N)C(F)(F)F (stereo unspecified)	5.3 mL/min/g	50 µM	solubility kinetic [4]: > 100 µg/mL

Structure (SMILES)	CLH [1]	EC50 at 69 h [3]	other results
Nc1nc(Nc2ccccc2)sc1C(=O)c1ccccc1	12 mL/min/g		CLH [8]: < 0.5 mL/min/g
Nc1nc(Nc2ccc(F)c(F)c2)sc1C(=O)CCN1CCOCC1	1.2 mL/min/g		
Nc1nc(Nc2ccc(F)c(F)c2)sc1C(=O)CN1CCC(F)(F)CC1	9.3 mL/min/g		
Nc1nc(NC2CCCCC2)sc1C(=O)c1ccncc1	4.1 mL/min/g		
Nc1nc(NC2CCCCC2)sc1C(=O)c1ccc(F)c(F)c1	12 mL/min/g		
CC1CCCN1CC(=O)c1sc(Nc2ccc(F)c(F)c2)nc1N (stereo unspecified)	5.2 mL/min/g	50 µM	
Nc1nc(NC2CCCCC2)sc1C(=O)c1cc(F)cc(F)c1	3.6 mL/min/g		
Nc1nc(NC2CCCCC2)sc1C(=O)c1ccc(OC(F)F)cc1	2.9 mL/min/g		CLH [8]: 0.8 mL/min/g; selectivity ratio [2]: 267
CC(C)(O)CC(=O)c1sc(Nc2ccc(F)c(F)c2)nc1N	2.2 mL/min/g		AUC [9]: 470 µg·h/mL; fCmax [10]: 5200 ng/mL; Tmax [11]: 30 min; fCmax [12]: 195 ng/mL; Activity [13]: inactive; Cmax [14]: 36000 ng/mL; fCmax [15]: 2600 ng/mL; CLH [8]: < 0.5 mL/min/g; AUC [16]: 1900 µg·h/mL; Cmax [17]: 18000 ng/mL; Activity [18]: inactive
CC(C)CC(=O)c1sc(Nc2ccc(F)c(F)c2)nc1N	5.9 mL/min/g		CLH [8]: 3.2 mL/min/g
Nc1nc(Nc2ccc(F)c(F)c2)sc1C(=O)COC1CC(F)(F)C1(F)F (stereo unspecified)	5.2 mL/min/g		
COc1ccc(Nc2nc(N)c(C(=O)COC(C)C(F)(F)F)s2)cn1 (stereo unspecified)	9 mL/min/g	50 µM	solubility kinetic [4]: > 100 µg/mL
Nc1nc(Nc2ccc(F)c(F)c2)sc1C(=O)CN1C[C@@H]2C[C@H]1CO2	4.1 mL/min/g	50 µM	
CC(C)OCC(=O)c1sc(Nc2ccc(F)c(F)c2)nc1N	9.3 mL/min/g	50 µM	
C[C@@H]1CN(CC(=O)c2sc(Nc3ccc(F)c(F)c3)nc2N)C[C@H](C)O1	8.1 mL/min/g	50 µM	EC50 (Trypanosoma brucei [7]): 50 nM; selectivity ratio [2]: 1000
Nc1nc(NC2CCCCC2)sc1C(=O)c1ccccc1F	9.7 mL/min/g	2 µM	
CCOCC(=O)c1sc(Nc2ccc(F)c(F)c2)nc1N		50 µM	
Nc1nc(Nc2ccc(F)c(F)c2)sc1C(=O)COC(CF)CF		50 µM	
Nc1nc(Nc2ccccc2)sc1C(=O)c1ccc(F)cc1	7.3 mL/min/g		
CC(OCC(=O)c1sc(Nc2ccc3c(c2)OC(F)(F)O3)nc1N)C(F)(F)F (stereo unspecified)	5 mL/min/g	50 µM	solubility kinetic [4]: > 100 µg/mL
Nc1nc(NC2CCCCC2)sc1C(=O)c1ccccc1C(F)(F)F	14 mL/min/g		
Nc1nc(Nc2ccc(F)c(F)c2)sc1C(=O)CN1CCCC1C(F)(F)F (stereo unspecified)	26 mL/min/g		
CC(C)CC(=O)c1sc(Nc2ccc(F)cc2)nc1N	8 mL/min/g		
Nc1nc(Nc2ccc(F)c(F)c2)sc1C(=O)CN1CCCCC1	7.7 mL/min/g		
CC(OCC(=O)c1sc(Nc2ccn(C)n2)nc1N)C(F)(F)F (stereo unspecified)	10.8 mL/min/g		

From ChEMBL document CHEMBL5346944, “Development of a 2,4-Diaminothiazole Series for the Treatment of Human African Trypanosomiasis Highlights the Importance of Static-Cidal Screening of Analogues” (J Med Chem, 2023)
